Consider 7 compounds from ChEMBL document CHEMBL4811293, “Novel irreversible covalent BTK inhibitors discovered using DNA-encoded chemistry” (Bioorg Med Chem, 2021).

Experiment [1] concerns Tyrosine-protein kinase BTK (Homo sapiens), Q06187 [C481S]. As to the kind of experiment: Binding affinity to BTK C481S mutant (unknown origin) by mass spectrometry analysis relative to control. Set-up: concentration or dose not given beside the values. In outline:
(§1)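 Wild-type or C481S BTK incubated with compound for one hour. Samples diluted to 0.1 mg/ml protein in 5% acetonitrile/0.1% formic acid, then reversed-phase C4 LC (80 °C, acetonitrile/0.1% FA gradient, UV 214 and 280 nm) coupled to positive-mode ESI-MS for intact mass. Adduct read as the mass shift versus BTK alone.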

For experiment [2], the target named is T1, Tyrosine-protein kinase BTK (Homo sapiens, UniProt Q06187). Briefly: Inhibition of recombinant human N-terminal His-tagged BTK expressed in baculovirus infected in Sf9 cells assessed as inhibitory constant incubated for 1 hr by TR-FRET assay. In outline: (§2)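 Proteros reporter displacement assay. BTK is preincubated with a Cy5-labelled ATP-competitive probe, then unlabelled competitor is added and signal recorded over 1 h, in technical triplicates. Data normalized to high and low controls at each time point. IC50 is apparent after 1 h. kobs comes from a mono-exponential decay fit excluding the first point, and is refit as kobs = kinact·[I]/(KI+[I]) to give kinact, KI and kinact/KI.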
T1 sequence (Q06187 whole entry): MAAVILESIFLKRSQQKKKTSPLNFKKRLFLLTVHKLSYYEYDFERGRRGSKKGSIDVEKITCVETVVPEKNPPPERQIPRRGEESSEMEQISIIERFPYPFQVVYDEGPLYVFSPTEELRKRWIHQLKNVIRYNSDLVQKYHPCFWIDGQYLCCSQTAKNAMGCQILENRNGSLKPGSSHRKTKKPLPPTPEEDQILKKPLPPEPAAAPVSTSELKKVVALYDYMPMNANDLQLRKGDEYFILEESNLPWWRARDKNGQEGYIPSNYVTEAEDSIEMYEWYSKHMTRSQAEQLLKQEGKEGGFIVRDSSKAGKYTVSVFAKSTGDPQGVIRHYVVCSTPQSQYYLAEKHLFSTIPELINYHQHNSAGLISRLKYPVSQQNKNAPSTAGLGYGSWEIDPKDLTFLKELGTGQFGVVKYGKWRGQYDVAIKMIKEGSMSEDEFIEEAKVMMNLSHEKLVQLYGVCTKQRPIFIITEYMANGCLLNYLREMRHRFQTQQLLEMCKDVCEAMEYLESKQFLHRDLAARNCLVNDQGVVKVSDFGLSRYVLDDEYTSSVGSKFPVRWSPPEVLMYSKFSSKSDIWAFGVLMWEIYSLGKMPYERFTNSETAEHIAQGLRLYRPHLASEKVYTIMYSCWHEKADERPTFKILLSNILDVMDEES
On the technique in general: TR-FRET usually uses a lanthanide donor and a delayed reading to cut background.

Experiment [3] relates to Tyrosine-protein kinase BTK (Homo sapiens), Q06187 [C481S]. As to the kind of experiment: Binding affinity to recombinant human BTK C481S mutant (389 to 659 residues) expressed in insect cells assessed as change in melting temperature at 50 uM incubated for 120 mins by thermal shift assay. The procedure, abridged: (§3)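 BTK (389-659), wild-type or C481S, at 5 μM with 50 μM compound for 120 min at room temperature in 20 mM HEPES pH 8.0, 0.5 mM TCEP, 150 mM NaCl, 0.01% Tween20, 0.5% DMSO. nanoDSF with a 20–95 °C ramp at 2.5 °C/min, tryptophan 350/330 nm ratio. Tm taken from the first-derivative maximum, three technical replicates. ΔTm is Tm with compound minus apo Tm.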
Sequence of Tyrosine-protein kinase BTK (Homo sapiens), Q06187 [C481S] (Q06187 whole entry C481S, the tested form may be a part): as the sequence (Q06187 whole entry) above, with C481S counted along it

Experiment [4] has as its target T1, Tyrosine-protein kinase BTK. As to the kind of experiment: Inhibition of recombinant human N-terminal His-tagged BTK expressed in baculovirus infected in Sf9 cells assessed as ratio of inactivation constant to inhibitory constant incubated for 1 hr by TR-FRET assay. In outline: as §2
Experiment [5] shares this target. As to the kind of experiment: Inhibition of recombinant human N-terminal His-tagged BTK expressed in baculovirus infected in Sf9 cells incubated for 1 hr by TR-FRET assay. The procedure, abridged:
as §2

The target of experiment [6] is Tyrosine-protein kinase BTK (Homo sapiens, UniProt Q06187, C481S). Briefly: Inhibition of recombinant human N-terminal His-tagged BTK C481S mutant expressed in baculovirus infected in Sf9 cells incubated for 1 hr by TR-FRET assay. The procedure, abridged: (§4)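 Proteros reporter displacement assay: enzyme pre-incubated with Cy5-labelled ATP-competitive kinase inhibitor probe, then unlabeled competitor added. Signal recorded for 1 hour and normalized at each time-point to high (enzyme + probe, no competitor) and low (enzyme, no probe, with competitor) controls. Technical triplicates.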
Sequence of Tyrosine-protein kinase BTK (Homo sapiens, UniProt Q06187, C481S) (Q06187 2-659 C481S limits assumed): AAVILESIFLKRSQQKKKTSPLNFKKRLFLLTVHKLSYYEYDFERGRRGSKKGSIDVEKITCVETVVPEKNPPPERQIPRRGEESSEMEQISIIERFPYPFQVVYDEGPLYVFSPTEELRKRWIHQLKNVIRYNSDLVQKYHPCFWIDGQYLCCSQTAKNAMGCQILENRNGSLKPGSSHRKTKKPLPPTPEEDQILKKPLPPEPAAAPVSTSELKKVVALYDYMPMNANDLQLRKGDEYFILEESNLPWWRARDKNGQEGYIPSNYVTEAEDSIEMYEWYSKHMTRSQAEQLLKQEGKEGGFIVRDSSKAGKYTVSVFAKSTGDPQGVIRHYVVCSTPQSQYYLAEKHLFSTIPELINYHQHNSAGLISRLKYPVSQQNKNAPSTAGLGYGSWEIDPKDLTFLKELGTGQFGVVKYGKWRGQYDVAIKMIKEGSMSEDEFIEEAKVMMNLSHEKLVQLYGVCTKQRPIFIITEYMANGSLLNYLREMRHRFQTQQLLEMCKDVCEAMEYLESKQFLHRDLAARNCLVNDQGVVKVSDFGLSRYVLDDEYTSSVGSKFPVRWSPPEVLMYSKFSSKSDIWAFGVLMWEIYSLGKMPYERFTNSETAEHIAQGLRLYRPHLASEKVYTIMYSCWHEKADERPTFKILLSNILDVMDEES

The target of experiment [7] is T1, Tyrosine-protein kinase BTK. Briefly: Binding affinity to recombinant human BTK (389 to 659 residues) expressed in insect cells assessed as change in melting temperature at 50 uM incubated for 120 mins by thermal shift assay. In outline: as §3
The target is the same in experiment [8]. As to the kind of experiment: Binding affinity to BTK (unknown origin) by mass spectrometry analysis relative to control. The arrangement: concentration or dose not given beside the values. In outline: as §1
For experiment [9] the target is unchanged. Briefly: Inhibition of recombinant human N-terminal His-tagged BTK expressed in baculovirus infected in Sf9 cells assessed as inactivation constant incubated for 1 hr by TR-FRET assay. In outline: as §2
Experiment [10] deals with Tyrosine-protein kinase BTK (Homo sapiens), Q06187 [C481S]. As to the kind of experiment: Inhibition of recombinant human N-terminal His-tagged BTK C481S mutant expressed in baculovirus infected in Sf9 cells assessed as residence time incubated for 1 hr by TR-FRET assay. In outline:
as §4

Experiment [11] addresses T1, Tyrosine-protein kinase BTK. As to the kind of experiment: Inhibition of recombinant wild type human N-terminal His-tagged BTK expressed in baculovirus infected in Sf9 cells assessed as residence time incubated for 1 hr by TR-FRET assay. In outline: as §4

Molecules are shown by their SMILES. Square brackets hold non-standard residues; d marks the D form. Peptide text beside a SMILES is read from it. * marks the point of attachment. Oic = O=C(O)[C@@H]1C[C@@H]2CCCC[C@@H]2N1; Phe(4-CN) = N#Cc1ccc(C[C@H](N)C(=O)O)cc1; Acryloyl = C=CC(=O)* Some results are limits rather than exact numbers.

As for `CNC(=O)[C@@H](Cc1ccc(C#N)cc1)NC(=O)[C@@H](NC(=O)[C@]1(C)CO1)[C@@H](C)OC(C)(C)C`, the Activity in [1] worked out at 0%; in experiment [8], 92.3%. Moreover, the Ki in experiment [2] came out at 1250 nM. Also, the ΔTm was 0.23 °C in experiment [3] and 4.51 °C in experiment [7]. The Ratio in experiment [4] came out at 6580 s⁻¹ M⁻¹. The IC50 in [5] is 58.1 nM; in [6], over 59200 nM. Also, in experiment [9], the Kinact was 8.22 10^-3/s.
`CNC(=O)[C@H]1Cc2c([nH]c3ccccc23)CN1C(=O)[C@@H](Cc1ccccc1)NC(=O)c1c[nH]c(C(N)=O)c1`: the TIME in [10] came out at 0.233 h; in experiment [11], 0.567 h. For the same compound, the IC50 in [5] was 22.7 nM; in experiment [6] it was 56.2 nM.
Consider `C=CC(=O)N1[C@H](C(=O)N[C@@H](Cc2ccc(C#N)cc2)C(=O)NC)C[C@@H]2CCCC[C@@H]21` (Acryloyl-[Oic]-[Phe(4-CN)]-NHMe), for which the Activity in experiment [1] is 0%; in experiment [8] it was 94.4%. Besides, the IC50 in experiment [5] is 36400 nM; in [6], over 59200 nM.
Take `C=CC(=O)N1CCC[C@H](CC(=O)N2Cc3[nH]c4ccccc4c3C[C@@H]2C(=O)NC)C1`: the Activity in [1] was 0%; in experiment [8], 97.9%. In addition, the figures for the ΔTm in [3] and in experiment [7] were 0.1 °C and 6.55 °C, respectively. For the same compound, the Ratio in experiment [4] turned out to be 59.2 s⁻¹ M⁻¹. In addition, the IC50 in experiment [5] is 4760 nM; in experiment [6] it was over 59200 nM.
In the case of `CNC(=O)[C@@H](Cc1ccc(C#N)cc1)NC(=O)[C@@H](NC(=O)[C@@H]1CO1)c1ccccc1`, the Activity in [1] was found to be 0%; in experiment [8], 95.2%. Moreover, in experiment [2], the Ki was 1930 nM. Moreover, the values for the ΔTm in experiment [3] and in experiment [7] were -0.15 °C and 6.36 °C, respectively. Also, in [4], the Ratio is 4880 s⁻¹ M⁻¹. The IC50 was 84.2 nM in experiment [5] and over 59200 nM in experiment [6]. In experiment [9], the Kinact was 9.41 10^-3/s.
For `CNC(=O)[C@H]1Cc2c([nH]c3ccccc23)CN1C(=O)C[C@@H](Cc1cccc(F)c1)NC(=O)C1CO1` (stereo partly specified), in [2], the Ki was 9270 nM. In addition, the Ratio in experiment [4] was found to be 1660 s⁻¹ M⁻¹. Moreover, the values for the IC50 in experiment [5] and in experiment [6] were 232 nM and over 59200 nM, respectively. For the same compound, the Kinact in [9] was 1.54 10^-2/s.
Regarding `CNC(=O)[C@H]1Cc2c([nH]c3ccccc23)CN1C(=O)c1occc1CNc1ccc2nccnc2c1`, the Activity in [1] and in experiment [8] was 0% in each case. Further, the ΔTm in [3] was found to be 13.4 °C; in [7] it was 13.2 °C. Moreover, the figures for the TIME in experiment [10] and in experiment [11] were 0.367 h and 0.15 h, respectively. Besides, the IC50 stood at 3.78 nM in [5] and 3.04 nM in [6].

In general, Ki refers to a measure of affinity in units of concentration, obtained from inhibition or displacement. One may read the ΔTm as the shift of the melting midpoint relative to a reference. A word on the IC50: it is the concentration needed to halve the response being measured.
